Reference: ChEMBL document CHEMBL4513216, “Probing the Open Global Health Chemical Diversity Library for Multistage-Active Starting Points for Next-Generation Antimalarials” (ACS Infect Dis, 2020)

Assay: Toxicity liver stage against HepG2, at 10uM
Assay type: cell-based
Parameters: test concentration 10 uM, cell line HepG2-A16-CD81EGFP
Conditions: human, HepG2-A16-CD81EGFP cells; read-out: INHIBITION
In short: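 Uninfected HepG2-A16-CD81EGFP cells, 3 × 10^3 per well, 1536-well, plated on prespotted compound at 10 μM final, parasite-free screening media added to match infected plates; puromycin 10 μM positive, DMSO 0.5% negative; run in parallel with 48 h PbLuc assay at 37 °C, 5% CO2; viability by CellTiter-Glo luminescence, normalized to controls.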

SMILES | cytotoxicity at 10 µM
CC(=O)Nc1ccc2c(c1)CN(C(=O)c1ccco1)CC2 | 6.17%
CCCS(=O)(=O)N1CC[C@H]2OCC[C@@]2(c2nnc(C)o2)C1 | 8.43%
COc1cc(C(=O)NCC2CC2)nc2c(C)cc(F)cc12 | 7.52%
Cc1ccc(C)c(Oc2cc(-n3nc(C)c(C#N)c3N)nc(C)n2)c1 | 69.5%
CSCC(C)(O)CNC(=O)c1cc(Br)ccc1Cl (configuration not stated) | -25.1%
CS(=O)(=O)N1Cc2ccccc2C2(CCN(C(=O)c3ccno3)CC2)C1 | 6.31%
CCOc1ccc(S(=O)(=O)N(C)Cc2cnn(CC)c2)cc1 | 11.6%
Cc1cc2nc(CN(C)c3ccc(Cl)cc3)cc(=O)n2o1 | -13%
Cc1nn(C)c2cn(C(C)C(=O)NCc3ccccn3)nc12 (configuration not stated) | 11.1%
COc1ccc(CNC(Cc2ccsc2)c2ncccc2C)cc1OC (configuration not stated) | 0.735%
COc1cccc([C@H]2CN(C(=O)c3ccccc3)[C@@H]3CCCN[C@H]23)c1 | -25.9%
CCCn1nccc1-c1cc(C2CCN(S(C)(=O)=O)CC2)ccn1 | -6.94%
CCS(=O)(=O)N1CCCC(Cc2cnccn2)C1 (configuration not stated) | -10.3%
Cc1ccc(-c2cc(N)c(=O)n(CC(=O)NC3CCCCC3)n2)s1 | 2.98%
CS(=O)(=O)N1Cc2ccccc2CC2(CCN(Cc3ccccc3)C2)C1 (configuration not stated) | 7.38%
N#Cc1cccc(OCCN2CCC(C(=O)N3CCOCC3)CC2)c1 | -42.3%
Cc1nc(-c2cccs2)ccc1C(=O)N1CCN(CC(C)O)CC1 (configuration not stated) | -45.1%
CN(C)CCNc1ncccc1CNC(=O)Nc1cc(F)cc(F)c1 | 2.62%
CCCn1ccnc1-c1cccc(NC(=O)C2CCCOC2)c1 (configuration not stated) | -2.43%
Clc1cc(CN2CCCN3CCCC3C2)c2ncccc2c1 (configuration not stated) | 19.5%
CCN(Cc1nc(-c2ccco2)no1)Cc1cccc2c1OCO2 | 8.33%
CC(C)COc1cncc(NCCc2nnc3ccccn23)n1 | 7.55%
CC(C)N(C)S(=O)(=O)NCc1cccnc1N(C)C | 2.57%

SMILES | cytotoxicity at 10 µM
CCN1CCCC(NC(=O)c2ccc(C)[nH]c2=O)C1 (configuration not stated) | 9.95%
CN(c1nc(Cn2cnccc2=O)cs1)C1CC1 | -6.59%
CCCC(=O)NC1CCCN(c2cncc(Br)c2)C1 (configuration not stated) | -38.5%
Cn1c(N)nnc1SCc1c(F)cccc1Br | -43.2%
CCc1nc(CN2CCCN(C(=O)Cc3cccs3)CC2)cs1 | 2.55%
CCC(CC)NC(=O)c1cccnc1-n1cccn1 | -13.9%
CN(C)c1ccc(CNC2(c3ccc(F)cc3)CCOCC2)cc1F | 0.937%
Cc1c(C(=O)NC2CCCOC2)nnn1-c1ccc(Cl)cc1F (configuration not stated) | 8.55%
CC(=O)Nc1nc(CS(=O)(=O)Cc2ccccc2)cs1 | -3.39%
CCn1cc(NC(=O)C2CCN(Cc3nc(C)c(C)s3)CC2)cn1 | 6.37%
CCC(C)C(=O)Nc1ccc2oc(=O)n(CCN(C)C)c2c1 (configuration not stated) | -14.8%
C=C(C)CN1CCC(NC(=O)NCCc2ccc(N(C)C)cc2)CC1 | 2.2%
CC(CNC(=O)c1ccc(F)cc1I)N1CCCC1 (configuration not stated) | 1.28%
Cc1cc(=O)n2ncnc2n1CC(O)COCc1ccccc1Cl (configuration not stated) | 3.52%
Cc1sc2nc(C(F)(F)F)nc(N3CCN(S(C)(=O)=O)CC3)c2c1C | -8.07%
NC(c1ccc(F)cc1)c1cccs1 (configuration not stated) | 15.6%
N#Cc1cccnc1NCc1ccc(S(=O)(=O)NCC2CCCO2)cc1 (configuration not stated) | 5.98%
O=C(C1CCCN(Cc2cccnc2)C1)N1CCc2sccc2C1 (configuration not stated) | 7.99%
Cc1cc(C)cc(C(=O)NCCCNc2ncccn2)c1 | 32.4%
OCCNC1CCc2cc3c(cc21)OCCO3 (configuration not stated) | -5.82%
CCCNC(=O)c1cccc(CNCc2csc(C(C)C)n2)c1 | 6.14%
CC(C)N(Cc1ccc(C#N)cc1)C(=O)NCCNc1ncccn1 | 3.78%
Cc1cc(C)c(CNc2nc3ccccc3cc2CO)c(=O)[nH]1 | 6.37%

SMILES | cytotoxicity at 10 µM
COc1cc(F)cc(NC(=O)NCc2cccc(N(C)C)n2)c1 | 25%
COCC(C)NS(=O)(=O)c1ccc(Br)cn1 (configuration not stated) | -6.74%
CC(C)Nc1nc(N2CCOCC2)nc2c1CN(Cc1ccoc1)CC2 | 1.52%
CC(=O)N1CCC(n2ccc(-c3cnc(NCC(C)C)nc3)n2)CC1 | -9.13%
CC1(C)C(C(=O)NCCC2CN(Cc3c[nH]cn3)CCO2)C1(C)C (configuration not stated) | -3.67%
CSCC(=O)N(C)Cc1noc(-c2ccccc2)n1 | -4.34%
CNS(=O)(=O)c1ccc(CN2CCCN(Cc3ccncc3)CC2)cc1 | 7.06%
O=C1Nc2ccccc2NC12CCN(Cc1nnc(C3CC3)o1)CC2 | -7.03%
O=C1CC2(CCN(C(=O)c3cccc(Cl)c3)CC2)CN1 | -3.02%
Cc1nccn1-c1ccc(NC(=O)C2CCCN2CC2CC2)cc1 (configuration not stated) | -14%
CCc1nc2c(NCC3COc4c(cccc4OC)C3)ncnc2o1 (configuration not stated) | -0.164%
CN(C)C(=O)c1cccnc1N1CCOC(c2ccc(Cl)cc2)C1 (configuration not stated) | 9.39%
OCc1ccc(CN(CCCn2ccnc2)Cc2cccnc2)o1 | -6.75%
CC(O)c1cn(CC2CCN(C(=O)c3cccc(N(C)C)c3)CC2)nn1 (configuration not stated) | -0.412%
COc1ccc(OC2CCN(c3ccncc3)CC2)cc1 | 2.1%
COc1ccc2c(c1)C(C(=O)N(C)CCCc1cnn(C)c1)CC(=O)N2 (configuration not stated) | -46.9%
COc1ccccc1C1CNC(=O)c2nc(-c3nccn3C)[nH]c2C1 (configuration not stated) | 4.2%
Cc1cnc(C)c(-c2cccc(-c3ccn(CCN4CCCC4)n3)c2)n1 | -10.5%
NC(=O)CN1CCC(C(=O)NCc2nc(-c3ccc(F)cc3)cs2)CC1 | -5.79%
CCCN1CCC(CC(=O)N(C)CC(=O)c2ccc(O)cc2)CC1 | 1.73%
O=C(C1CCC1)N1CCC(C2CCN(Cc3ccc(Cl)cc3)C2)CC1 (configuration not stated) | -10.5%
Cc1cc(C(=O)N[C@H]2COC[C@@H]2N2CCOCC2)c2ccc(F)cc2n1 | -48.2%
CCOc1ccc(C(=O)CCC(=O)NCc2csc(N)n2)cc1C | 7.34%

SMILES | cytotoxicity at 10 µM
CC(C)CN1CC2(CCN(C(=O)c3nc4ncccn4n3)CC2)CC1=O | 0.345%
COc1cc(N2CCOC(c3ccc(F)cc3)C2)ncn1 (configuration not stated) | 15.3%
Cc1ccc(C(=O)NCCN2CCOCC2)cc1N(C)S(C)(=O)=O | 15.1%
COc1ccc(-c2nc3c([nH]2)CCNC3C(=O)O)c2ccccc12 (configuration not stated) | 8.63%
Cc1cc(C)c2cc(CNCC3CCCO3)c3nn(C)c(=O)n3c2c1 (configuration not stated) | -4.63%
O=C(CN1C=Nc2ccccc2S1(=O)=O)NCCCc1ccccc1 | -3.54%
CN(CCOc1cccc(F)c1)Cc1nc2c(cnn2C)c(=O)[nH]1 | -0.966%
NC(=O)C1CCN(Cc2csc(-c3ncccn3)n2)CC1 | -6.04%
c1ccc2oc(CN3CCCCC3Cn3cncn3)nc2c1 (configuration not stated) | -13.9%
CCc1nccn1C1CCCN(C(=O)c2cnn3cccnc23)C1 (configuration not stated) | -18.2%
O=C(COc1ccc(Cl)cc1)N1CCOCC1c1ncon1 (configuration not stated) | -21%
Cc1cc(NC(=O)CN2CCOC(Cn3nc(C)cc3C)C2)n(C)n1 (configuration not stated) | -7.91%
CC(C)CNC(=O)CN1C=Nc2ccccc2S1(=O)=O | -2.09%
CC(NC(=O)CSCC#N)c1ccccc1 (configuration not stated) | -5.9%
c1ccc2oc(N3CCCCC3Cn3cncn3)nc2c1 (configuration not stated) | -7.59%
CC(C)c1nc(C2CCCN(C(=O)CCn3ccnc3)C2)no1 (configuration not stated) | -10.8%
CC(C(=O)Nc1ccc(N2CCCC2)nc1)n1cncn1 (configuration not stated) | -6.19%
Cc1ccccc1-c1noc(CN2CCn3c(nnc3C3CC3)C2)n1 | -7.64%
O=C(Nc1cnn(CCN2CCOCC2)c1)c1ccccc1O | -3.38%
Cc1ccc(Cc2cnc(NC(=O)C3CNC(=O)N3)s2)cc1F (configuration not stated) | 1.11%
CC(=O)N1CCN(C(=O)c2cnn(-c3ccccc3Cl)c2)CC1 | -8.72%
Cc1ccccc1CCNC(=O)C1CC(=O)N(CC(F)(F)F)C1 (configuration not stated) | -6.17%
Cc1cnn(CC2CCN(CC(O)COc3ccc(F)cc3)CC2)c1 (configuration not stated) | -10.9%

SMILES | cytotoxicity at 10 µM
COCC1CN(CC2CC2)Cc2nn(C)cc21 (configuration not stated) | 0.281%
COc1ccc(C[C@H]2CN(c3cc(OC)ncn3)CC[C@@H]2OC)cc1 | 50%
O=C(c1ccncc1F)N1Cc2nc(COCC3CC3)oc2C1 | -99.9%
O=S(=O)(c1cccnc1)N1C[C@@H]2COC[C@]2(CN2CCOCC2)C1 | 5.86%
CN(Cc1ccncc1)C1CC2(CCN(c3ncc(F)cn3)CC2)C1 | 52.4%
Cn1cccc1C(=O)N1CC[C@H]2[C@H]1CCN2CC1CC1 | -3.86%
CCCN1CCc2c(C(=O)N(C)Cc3ccccn3)nn(C)c2C1 | -1.92%
Cc1ccc2c(c1)C1(CCNCC1)CC2NCCO (configuration not stated) | -105%
CCC(=O)Nc1ccc2c(c1)C1(CCOCC1)CN2CCOC | -99%
Cc1ccc(N2CC[C@@H]3[C@@H]2CCN3C(=O)Cc2ccsc2)nn1 | -93.9%
CCOc1c(Br)cc(CNCCc2nnc3n2CCCCC3)cc1OC | -59.6%
COc1cc(N2CCC3(CCN(Cc4csc(C)n4)C3)CC2)ncn1 | -118%
Cc1ccc(C(=O)N2CCC3(CC2)CC(N2CCOCC2)C3)cc1 | 1.93%
O=C1CC[C@H]2[C@H](CCN2c2ncccn2)N1c1ccccc1 | 5.77%
COc1ncccc1CNC1CCc2c(ccc(=O)n2CC2CC2)C1 (configuration not stated) | -110%
Cc1nc(COC[C@@H]2CC[C@H]3NCC[C@H]3O2)cs1 | -3.15%
C1CC(N2C[C@@H]3COC[C@]3(COCC3CCOCC3)C2)C1 | -111%
CN(Cc1ccco1)[C@@H]1CN(Cc2cccnc2)[C@@H]2CCCO[C@H]12 | -79.8%
CCC=C(C)C(=O)NCc1ccnc(OC2CCOCC2)c1 | 5.48%
C=c1ccoc1=C1NN=C(CNC2CCCN(c3cccnn3)C2)O1 (configuration not stated) | -9.48%
